Experimental data reported in ChEMBL document CHEMBL4376835, “Discovery of Nonpungent Transient Receptor Potential Vanilloid 1 (TRPV1) Agonist as Strong Topical Analgesic” (J Med Chem, 2020).
The source made the active and inactive calls. The calls are words filed in the database; no cut-off is given here.

Columns and labels:
[1] = Systemic drug absorption in porcine skin assessed as drug accumulation in acceptor Franz cell applied topically as carbopol-gel with 1% formulation measured for 8 hrs by Franz diffusion cell based in vitro transdermal delivery test; type: ADME, tissue-based, Sus scrofa, Zone of skin; conditions: pig
[2] = molecular target: Transient receptor potential cation channel subfamily V member 1 (Rattus norvegicus) (UniProt O35433); assay: Potency index, ratio of Ki of capsaicin to Ki for displacement of [3H]RTX from rat TRPV1 expressed in CHO cells incubated for 60 mins by scintillation counting method; type: cell-based
[3] = Genotoxicity in ip dosed rat by micronucleus assay; type: toxicity, organism-based; conditions: in vivo
[4] = molecular target: Transient receptor potential cation channel subfamily A member 1 (Homo sapiens) (UniProt O75762); assay: Agonist activity at human TRPA1 expressed in HEK293 cells assessed as increase in calcium influx at 0.3 to 30 uM incubated for 1 min by Fluo-4-AM dye based FLIPR assay; type: cell-based
Summary of the method: (§1)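 Cells individually transfected with a single TRP channel (TRPV1, hTRPA1, mTRPA1, mTRPV3 or mTRPM8). Intracellular calcium influx recorded by FLIPR after the test compound was applied. Each cell type was also challenged with an agonist suited to its own TRP channel.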

[5] = Genotoxicity in Salmonella typhimurium TA1537 incubated for 48 hrs by Ames test; type: toxicity; conditions: salmonella enterica subsp. enterica serovar typhimurium
[6] = molecular target: T1, Transient receptor potential cation channel subfamily V member 1 (Homo sapiens, UniProt Q8NER1); assay: Potency index, ratio of EC50 of capsaicin to EC50 of compound for agonist activity at human TRPV1 expressed in CHO cells assessed as increase in 45Ca2+ uptake incubated for 5 mins by liquid scintillation counting method; type: cell-based
[7] = molecular target: Transient receptor potential cation channel subfamily V member 1 (Rattus norvegicus, UniProt O35433); assay: Displacement of [3H]-RTX from rat TRPV1 expressed in CHO cells incubated for 60 mins by radioligand competition assay based scintillation counting method; type: cell-based
[8] = Genotoxicity in CHO-WBLT cells assessed as chromosomal aberration incubated for 6 hrs in presence of rat S9 by FISH painting analysis; type: toxicity, subcellular, Cricetulus griseus; conditions: chinese hamster, s9, 6 h
[9] = Genotoxicity in Salmonella typhimurium TA104 incubated for 48 hrs in presence of rat S9 by Ames test; type: toxicity, subcellular; conditions: salmonella enterica subsp. enterica serovar typhimurium, s9, 48 h
[10] = Genotoxicity in Salmonella typhimurium TA1538 incubated for 48 hrs by Ames test; type: toxicity; conditions: salmonella enterica subsp. enterica serovar typhimurium
[11] = molecular target: Transient receptor potential cation channel subfamily V member 1 (Rattus norvegicus) (UniProt O35433); assay: Partial agonist activity at rat TRPV1 expressed in CHO cells assessed as maximal increase in 45Ca2+ uptake incubated for 5 mins by liquid scintillation counting method relative to capsaicin; type: cell-based
Summary of the method: (§2)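 Human or rat TRPV1 heterologously expressed in CHO cells; functional agonism read as 45Ca2+ uptake. Values are means of at least three experiments.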

[12] = Genotoxicity in Salmonella typhimurium TA1538 incubated for 48 hrs in presence of rat S9 by Ames test; type: toxicity, subcellular; conditions: salmonella enterica subsp. enterica serovar typhimurium, s9, 48 h
[13] = Genotoxicity in Salmonella typhimurium TA97 incubated for 48 hrs in presence of rat S9 by Ames test; type: toxicity, subcellular; conditions: salmonella enterica subsp. enterica serovar typhimurium, s9, 48 h
[14] = Genotoxicity in Salmonella typhimurium TA1535 incubated for 48 hrs in presence of rat S9 by Ames test; type: toxicity, subcellular; conditions: salmonella enterica subsp. enterica serovar typhimurium, s9, 48 h
[15] = Genotoxicity in Salmonella typhimurium TA100 incubated for 48 hrs by Ames test; type: toxicity; conditions: salmonella enterica subsp. enterica serovar typhimurium
[16] = molecular target: T2, Transient receptor potential cation channel subfamily V member 3 (Mus musculus) (UniProt Q8K424); assay: Agonist activity at mouse TRPV3 expressed in HEK293 cells assessed as increase in calcium influx at 0.3 to 30 uM incubated for 1 min by Fluo-4-AM dye based FLIPR assay; type: cell-based; summary of the method: as §1
T2 sequence (whole entry): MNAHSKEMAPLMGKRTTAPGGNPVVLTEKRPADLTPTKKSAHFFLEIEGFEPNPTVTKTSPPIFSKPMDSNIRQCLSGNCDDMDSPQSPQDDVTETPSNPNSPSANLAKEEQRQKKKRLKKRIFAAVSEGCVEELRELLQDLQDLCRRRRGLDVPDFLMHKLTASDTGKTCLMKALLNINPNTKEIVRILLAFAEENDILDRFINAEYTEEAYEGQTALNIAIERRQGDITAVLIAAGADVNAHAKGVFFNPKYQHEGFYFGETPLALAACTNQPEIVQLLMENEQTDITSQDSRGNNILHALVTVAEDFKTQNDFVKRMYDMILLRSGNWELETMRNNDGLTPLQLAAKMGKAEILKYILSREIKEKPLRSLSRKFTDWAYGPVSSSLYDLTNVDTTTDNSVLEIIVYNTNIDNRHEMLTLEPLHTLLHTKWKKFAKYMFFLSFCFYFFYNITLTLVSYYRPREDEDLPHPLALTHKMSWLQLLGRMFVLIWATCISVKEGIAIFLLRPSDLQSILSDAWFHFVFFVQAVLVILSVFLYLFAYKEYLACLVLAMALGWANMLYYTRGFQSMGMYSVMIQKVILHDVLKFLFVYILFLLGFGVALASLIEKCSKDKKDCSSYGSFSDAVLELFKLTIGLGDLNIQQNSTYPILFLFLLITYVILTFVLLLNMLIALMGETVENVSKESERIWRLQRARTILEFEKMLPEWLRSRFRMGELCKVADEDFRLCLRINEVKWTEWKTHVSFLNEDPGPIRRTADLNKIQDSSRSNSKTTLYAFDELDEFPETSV

[17] = molecular target: T1, Transient receptor potential cation channel subfamily V member 1; assay: Displacement of [3H]-RTX from human TRPV1 expressed in CHO cells incubated for 60 mins by radioligand competition assay based scintillation counting method; type: cell-based
[18] = Genotoxicity in Salmonella typhimurium TA100 incubated for 48 hrs in presence of rat S9 by Ames test; type: toxicity, subcellular; conditions: salmonella enterica subsp. enterica serovar typhimurium, s9, 48 h
[19] = molecular target: T1, Transient receptor potential cation channel subfamily V member 1; assay: Partial agonist activity at human TRPV1 expressed in CHO cells assessed as maximal increase in 45Ca2+ uptake incubated for 5 mins by liquid scintillation counting method relative to capsaicin; type: cell-based; summary of the method: as §2
[20] = molecular target: T1, Transient receptor potential cation channel subfamily V member 1; assay: Potency index, ratio of EC50 of zu-capsaicin to EC50 of compound for agonist activity at human TRPV1 expressed in CHO cells assessed as increase in 45Ca2+ uptake incubated for 5 mins by liquid scintillation counting method; type: cell-based
[21] = molecular target: Transient receptor potential cation channel subfamily A member 1 (Mus musculus) (UniProt Q8BLA8); assay: Agonist activity at mouse TRPA1 expressed in HEK293 cells assessed as increase in calcium influx at 0.3 to 30 uM incubated for 1 min by Fluo-4-AM dye based FLIPR assay; type: cell-based; summary of the method: as §1
[22] = Genotoxicity in Salmonella typhimurium TA1537 incubated for 48 hrs in presence of rat S9 by Ames test; type: toxicity, subcellular; conditions: salmonella enterica subsp. enterica serovar typhimurium, s9, 48 h
[23] = molecular target: T1, Transient receptor potential cation channel subfamily V member 1; assay: Potency index, ratio of Ki of capsaicin to Ki for displacement of [3H]RTX from human TRPV1 expressed in CHO cells incubated for 60 mins by scintillation counting method; type: cell-based
[24] = Drug uptake in porcine skin assessed as dermal accumulation applied topically as carbopol-gel with 1% formulation measured for 8 hrs by Franz diffusion cell based in vitro transdermal delivery test; type: ADME, tissue-based, Sus scrofa, Zone of skin; conditions: pig

T1 sequence (Q8NER1 whole entry): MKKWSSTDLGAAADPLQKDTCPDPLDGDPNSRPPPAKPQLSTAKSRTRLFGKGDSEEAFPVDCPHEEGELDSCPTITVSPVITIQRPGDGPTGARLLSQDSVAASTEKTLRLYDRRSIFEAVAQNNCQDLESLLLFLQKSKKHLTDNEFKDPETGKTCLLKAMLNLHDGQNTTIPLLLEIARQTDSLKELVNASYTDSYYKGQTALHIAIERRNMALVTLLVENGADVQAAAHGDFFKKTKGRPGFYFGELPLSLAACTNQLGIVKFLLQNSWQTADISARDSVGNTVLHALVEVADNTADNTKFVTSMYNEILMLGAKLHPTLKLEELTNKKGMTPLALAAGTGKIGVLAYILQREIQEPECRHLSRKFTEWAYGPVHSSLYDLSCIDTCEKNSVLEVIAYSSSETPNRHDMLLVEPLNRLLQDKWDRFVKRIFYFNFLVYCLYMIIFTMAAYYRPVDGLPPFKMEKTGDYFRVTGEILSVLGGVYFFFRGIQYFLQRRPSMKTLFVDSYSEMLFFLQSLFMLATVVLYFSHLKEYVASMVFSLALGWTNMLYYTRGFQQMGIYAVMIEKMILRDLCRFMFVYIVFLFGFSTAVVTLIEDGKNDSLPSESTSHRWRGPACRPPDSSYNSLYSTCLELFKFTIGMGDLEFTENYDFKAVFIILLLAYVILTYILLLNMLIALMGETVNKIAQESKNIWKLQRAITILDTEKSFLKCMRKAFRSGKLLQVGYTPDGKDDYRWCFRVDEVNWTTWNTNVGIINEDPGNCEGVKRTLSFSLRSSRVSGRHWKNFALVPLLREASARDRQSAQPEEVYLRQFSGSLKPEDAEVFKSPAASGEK
Sequence of Transient receptor potential cation channel subfamily V member 1 (Rattus norvegicus) (O35433 whole entry): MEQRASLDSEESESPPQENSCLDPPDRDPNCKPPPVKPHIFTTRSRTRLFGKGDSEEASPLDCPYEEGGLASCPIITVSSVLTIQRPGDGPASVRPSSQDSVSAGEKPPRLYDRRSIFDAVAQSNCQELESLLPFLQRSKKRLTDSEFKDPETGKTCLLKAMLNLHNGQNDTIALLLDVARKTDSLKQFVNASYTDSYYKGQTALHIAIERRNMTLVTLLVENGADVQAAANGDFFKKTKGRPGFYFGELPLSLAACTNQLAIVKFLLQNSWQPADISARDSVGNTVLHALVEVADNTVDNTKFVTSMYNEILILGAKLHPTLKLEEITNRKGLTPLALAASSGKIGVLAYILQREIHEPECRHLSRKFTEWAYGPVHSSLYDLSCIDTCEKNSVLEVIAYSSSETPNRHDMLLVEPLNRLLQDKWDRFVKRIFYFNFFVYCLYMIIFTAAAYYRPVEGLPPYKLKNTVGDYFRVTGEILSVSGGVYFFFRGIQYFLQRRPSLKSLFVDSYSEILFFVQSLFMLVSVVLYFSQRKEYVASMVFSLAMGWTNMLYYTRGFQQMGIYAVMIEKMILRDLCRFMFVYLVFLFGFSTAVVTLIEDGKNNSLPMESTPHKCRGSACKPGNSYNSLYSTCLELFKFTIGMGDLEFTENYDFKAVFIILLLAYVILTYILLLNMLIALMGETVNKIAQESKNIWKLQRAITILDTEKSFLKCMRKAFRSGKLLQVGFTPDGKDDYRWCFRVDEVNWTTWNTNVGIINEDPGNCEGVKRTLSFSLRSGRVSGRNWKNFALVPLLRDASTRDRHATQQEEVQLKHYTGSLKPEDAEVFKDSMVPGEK
Sequence of Transient receptor potential cation channel subfamily V member 1 (Rattus norvegicus, UniProt O35433) (O35433 whole entry): as above
Sequence of Transient receptor potential cation channel subfamily A member 1 (Homo sapiens) (O75762 whole entry): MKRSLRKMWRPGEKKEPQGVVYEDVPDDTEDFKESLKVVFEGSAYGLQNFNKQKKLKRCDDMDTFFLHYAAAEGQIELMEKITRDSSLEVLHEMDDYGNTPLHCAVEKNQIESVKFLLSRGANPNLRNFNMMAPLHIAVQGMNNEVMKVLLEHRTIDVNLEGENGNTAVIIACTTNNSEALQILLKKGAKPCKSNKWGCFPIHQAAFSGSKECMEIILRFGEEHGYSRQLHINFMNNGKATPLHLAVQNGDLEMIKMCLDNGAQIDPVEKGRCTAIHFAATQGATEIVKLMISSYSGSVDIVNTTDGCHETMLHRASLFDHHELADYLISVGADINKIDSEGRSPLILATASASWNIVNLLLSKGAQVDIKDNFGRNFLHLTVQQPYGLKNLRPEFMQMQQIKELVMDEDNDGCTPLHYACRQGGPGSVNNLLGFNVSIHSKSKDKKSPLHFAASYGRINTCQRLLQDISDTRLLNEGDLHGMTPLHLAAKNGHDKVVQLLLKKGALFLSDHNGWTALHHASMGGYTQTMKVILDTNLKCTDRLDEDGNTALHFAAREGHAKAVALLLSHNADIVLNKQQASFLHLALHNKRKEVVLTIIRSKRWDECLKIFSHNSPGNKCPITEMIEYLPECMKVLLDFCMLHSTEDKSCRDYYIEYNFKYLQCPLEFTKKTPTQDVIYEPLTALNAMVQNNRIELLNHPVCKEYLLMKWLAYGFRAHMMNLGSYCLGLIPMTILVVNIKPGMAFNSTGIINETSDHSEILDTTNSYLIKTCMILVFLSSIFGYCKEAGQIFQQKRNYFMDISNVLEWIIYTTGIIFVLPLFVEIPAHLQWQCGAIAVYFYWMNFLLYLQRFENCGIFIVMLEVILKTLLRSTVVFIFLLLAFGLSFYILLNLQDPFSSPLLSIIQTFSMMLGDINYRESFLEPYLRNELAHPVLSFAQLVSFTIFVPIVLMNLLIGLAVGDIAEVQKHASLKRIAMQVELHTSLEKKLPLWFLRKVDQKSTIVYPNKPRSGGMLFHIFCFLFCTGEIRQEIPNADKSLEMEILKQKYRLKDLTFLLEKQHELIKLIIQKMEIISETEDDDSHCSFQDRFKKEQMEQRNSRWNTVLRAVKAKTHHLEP
Sequence of Transient receptor potential cation channel subfamily A member 1 (Mus musculus) (Q8BLA8 whole entry): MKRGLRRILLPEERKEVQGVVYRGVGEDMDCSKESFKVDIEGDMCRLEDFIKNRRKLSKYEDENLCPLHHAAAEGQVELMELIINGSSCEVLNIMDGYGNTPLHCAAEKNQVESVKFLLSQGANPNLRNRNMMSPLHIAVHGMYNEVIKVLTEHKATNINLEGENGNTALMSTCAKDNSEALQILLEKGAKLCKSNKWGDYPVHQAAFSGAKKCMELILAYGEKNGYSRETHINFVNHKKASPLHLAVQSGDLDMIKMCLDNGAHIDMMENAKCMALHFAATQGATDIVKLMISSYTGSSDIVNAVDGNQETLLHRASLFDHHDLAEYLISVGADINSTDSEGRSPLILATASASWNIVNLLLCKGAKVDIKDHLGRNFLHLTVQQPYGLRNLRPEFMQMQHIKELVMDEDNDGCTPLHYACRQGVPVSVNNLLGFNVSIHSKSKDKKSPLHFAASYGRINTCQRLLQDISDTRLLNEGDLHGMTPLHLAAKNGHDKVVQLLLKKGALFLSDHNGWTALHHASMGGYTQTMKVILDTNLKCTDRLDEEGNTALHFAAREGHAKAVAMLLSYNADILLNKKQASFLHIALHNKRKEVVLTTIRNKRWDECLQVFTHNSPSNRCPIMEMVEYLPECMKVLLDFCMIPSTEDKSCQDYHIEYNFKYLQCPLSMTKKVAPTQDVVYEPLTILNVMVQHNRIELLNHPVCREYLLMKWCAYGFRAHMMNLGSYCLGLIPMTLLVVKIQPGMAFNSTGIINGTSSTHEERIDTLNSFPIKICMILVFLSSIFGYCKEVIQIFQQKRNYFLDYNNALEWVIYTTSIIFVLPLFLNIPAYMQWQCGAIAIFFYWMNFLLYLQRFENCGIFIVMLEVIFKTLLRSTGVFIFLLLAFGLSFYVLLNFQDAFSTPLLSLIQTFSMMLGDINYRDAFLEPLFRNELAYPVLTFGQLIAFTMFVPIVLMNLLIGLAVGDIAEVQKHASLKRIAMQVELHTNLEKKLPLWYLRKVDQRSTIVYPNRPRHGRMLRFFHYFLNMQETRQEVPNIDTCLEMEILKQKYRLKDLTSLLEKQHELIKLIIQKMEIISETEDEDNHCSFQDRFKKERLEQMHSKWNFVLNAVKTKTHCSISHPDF

With `CC(C)(C)c1nc(-c2cccc(Cl)c2)c(CNC(=O)Nc2ccc(CO)c(F)c2)s1` the Drug absorption [1] was “Not Active”, the Ratio Ki [2] was 80 and the Activity [3] was “Non-Toxic”. For the same compound, the Activity [4] was “inactive”, the Activity [5] was “Non-Toxic” and the Ratio EC50 [6] was 5. For the same compound, the Ki [7] was 23.8 nM, the Activity [8] was “Non-Toxic” and the Activity [9] was “Non-Toxic”. For the same compound, the Activity [10] was “Non-Toxic”, the Activity [11] was 50 to 60% and the Activity [12] was “Non-Toxic”. For the same compound, the Activity [13] was “Non-Toxic”, the Activity [14] was “Non-Toxic” and the Activity [15] was “Non-Toxic”. The Activity [16] was “inactive”, the Ki [17] was 11.4 nM and the Activity [18] was “Non-Toxic”. For the same compound, the Activity [19] was 50 to 60%, the Ratio EC50 [20] was 5 and the Activity [21] was “inactive”. The Activity [22] was “Non-Toxic”, the Ratio Ki [23] was 80 and the Drug uptake [24] was “Active”.
